In ChEMBL document CHEMBL1131417, “Characterization of novel N,N'-disubstituted piperazines as sigma receptor ligands” (J Med Chem, 1998) one finds Ki data, which are given here for 31 molecules.

A word on the Ki: it is the equilibrium dissociation constant of an inhibitor or competing ligand from its target.

The first assay addresses Sigma 2 receptor. Briefly: Binding affinity was tested against sigma-2 receptor site in presence of dextrallorphan in rat liver membranes. Type of assay: cell membranes, Membrane. In a few lines: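 Rat liver membranes (160 μg protein) incubated with 5 nM [3H]DTG plus 1 μM dextrallorphan to mask σ-1 sites, in Tris-HCl pH 8.0, 120 min at 25 °C. Twelve competitor concentrations spanning 0.05–10 000 nM or 0.5–100 000 nM. IC50 from iterative curve fit, converted to apparent Ki by Cheng–Prusoff. Mean ± SEM of 2–3 experiments, each in duplicate.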
`NCCCCN1CCN(CCCc2ccccc2)CC1`: the Ki was 999 nM.
Same read-out and setting: the same measure for `COc1ccccc1CCN1CCN(CCc2ccccc2OC)CC1`: 17 nM.
Same read-out and setting: the same measure for `COc1ccc(CCN2CCN(C(=O)Cc3ccc(OC)cc3)CC2)cc1`: 744 nM.
The same measure, in the same setting: the same measure for `O=C(Cc1ccccc1[N+](=O)[O-])N1CCN(CCCc2ccccc2)CC1`: 76 nM.
Take `COc1ccc(CCN2CCN(CCCc3ccccc3)CC2)cc1`: the Ki amounted to 29 nM.
For `O=[N+]([O-])c1cccc(CCN2CCN(CCCc3ccccc3)CC2)c1`, the inhibition constant (Ki) amounted to 9.4 nM.
The same measure, in the same setting: the same measure for `COc1ccc(CCN2CCN(CCc3ccc(OC)cc3)CC2)cc1`: 99 nM.
On the same count and under the same terms, the same measure for `COc1cccc(CCN2CCN(CCc3cccc(OC)c3)CC2)c1`: 29 nM; for `COc1ccccc1CC(=O)N1CCN(CCCc2ccccc2)CC1`: 294 nM.
As for `Nc1ccc(CCN2CCN(CCCc3ccccc3)CC2)cc1`, the Ki amounted to 14 nM.
The same measure, in the same setting: the same measure for `Nc1cccc(CCN2CCN(CCCc3ccccc3)CC2)c1`: 37 nM.
The same measure, in the same setting: the same measure for `CC(C)(C)OC(=O)NCCC(=O)N1CCN(CCCc2ccccc2)CC1`: 4560 nM; for `Nc1ccccc1CCN1CCN(CCCc2ccccc2)CC1`: 18 nM.
In the case of `O=C(Cc1ccc(Cl)c(Cl)c1)N1CCN(CCCc2ccccc2)CC1`, the Ki was determined as 78 nM.
The same measure, in the same setting: the same measure for `O=C(Cc1ccc([N+](=O)[O-])cc1)N1CCN(CCCc2ccccc2)CC1`: 167 nM; for `COc1ccccc1CCN1CCN(CCCc2ccccc2)CC1`: 7.5 nM; for `COc1ccccc1CCN1CCN(C(=O)Cc2ccccc2OC)CC1`: above 10 nM.
The same measure, in the same setting: the same measure for `O=[N+]([O-])c1ccc(CCN2CCN(CCCc3ccccc3)CC2)cc1`: 25 nM; for `NCCN1CCN(CCCc2ccccc2)CC1`: 188 nM.
In the case of `NCCCC(=O)N1CCN(CCCc2ccccc2)CC1`, the Ki was found to be 3840 nM.
On to `O=C(Cc1cccc([N+](=O)[O-])c1)N1CCN(CCCc2ccccc2)CC1`, for which the Ki turned out to be 65 nM.
Still for that read-out and setting: the same measure for `CC(C)(C)OC(=O)NCCCC(=O)N1CCN(CCCc2ccccc2)CC1`: 126 nM.
Same read-out and setting: the same measure for `Clc1ccc(CCN2CCN(CCCc3ccccc3)CC2)cc1Cl`: 39 nM.
The same measure, in the same setting: the same measure for `O=[N+]([O-])c1ccccc1CCN1CCN(CCCc2ccccc2)CC1`: 4.9 nM; for `NCCC(=O)N1CCN(CCCc2ccccc2)CC1`: 1780 nM; for `COc1cccc(CCN2CCN(CCCc3ccccc3)CC2)c1`: 10 nM.
As for `COc1cccc(CC(=O)N2CCN(CCCc3ccccc3)CC2)c1`, the Ki is 206 nM.
Same read-out and setting: the same measure for `COc1ccc(CC(=O)N2CCN(CCCc3ccccc3)CC2)cc1`: 464 nM; for `NCCCN1CCN(CCCc2ccccc2)CC1`: 2000 nM.
Consider `NCC(=O)N1CCN(CCCc2ccccc2)CC1`, for which the Ki came out at 303 nM.

Another assay relates to Sigma 2 receptor. Briefly: Binding affinity was tested against sigma-2 receptor in presence of dextrallorphan in rat liver membranes; NA =data not available. Type of assay: cell membranes, Membrane. In a few lines:
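Rat liver membranes (160 μg protein) were incubated with 5 nM [3H]DTG plus 1 μM dextrallorphan to mask σ-1 sites, in Tris-HCl pH 8.0, for 120 min at 25 °C. Twelve competitor concentrations spanned 0.05–10 000 nM or 0.5–100 000 nM. IC50 from curve fitting was converted to Ki by Cheng-Prusoff. Values are the mean ± SEM of 2–3 experiments, each run in duplicate.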
For `COc1cccc(CCN2CCN(C(=O)Cc3cccc(OC)c3)CC2)c1`, the Ki entry is recorded as “Not Active”.
